ChEMBL document CHEMBL4706762, “Massively Parallel Optimization of the Linker Domain in Small Molecule Dimers Targeting a Toxic r(CUG) Repeat Expansion” (ACS Med Chem Lett, 2021)
pEC50, pIC50: −log10 of the molar value. Values belong to the molecule of their own block, whether it stands above or below them. Active and inactive are the calls of the source. The rule behind the calls is not given here.

Tests used:
Myotube [1] = assay: Effect on DMPK transcription in DM1-patient derived myotubes at 0.04 to 1 uM measured after 48 hrs by RT-qPCR analysis; format: functional; conditions: Homo sapiens, dose 0.04-1 µM
Outline: (§1)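 Transcript levels, either DMPK or r(CUG) repeat-containing mRNAs, quantified by RT-qPCR in treated DM1 myotubes; n = 6, one-way ANOVA.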

r(CUG) repeat expansion [2] = assay: Binding affinity to r(CUG)exp RNA repeat in DM1-patient derived myotubes assessed as improvement in MBNL1 exon 5 splicing defect at 1 uM measured after 48 hrs by RT-qPCR analysis relative to control; conditions: Homo sapiens, Myotube
Outline: (§2)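 DM1 patient-derived myotubes (1300 r(CUG) repeats) treated 48 h, then MBNL1 exon 5 splicing rescue measured. Single-dose screens at 5 μM or 1 μM, where 1 μM was used if 5 μM altered morphology, n = 3. Dose–response also run, n = 6. SD shown; one-way ANOVA.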

r(CUG) repeat expansion [3] = assay: Binding affinity to r(CUG)exp RNA repeat in DM1-patient derived myotubes assessed as reduction in number of r(CUG)exp-MBNL1 foci at 1 uM measured after 48 hrs by RNA fluorescence in situ hybridization assay; parameters: scale not given: the % may be the effect or the level left; conditions: Homo sapiens, Myotube
Outline: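 Nuclear foci counted in DM1 myotubes by confocal imaging: MBNL1 by immunofluorescence, r(CUG)exp by RNA FISH. Foci per nucleus from 40 nuclei per replicate, n = 3; Student's t-test.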

[4] = Cytotoxicity against DM1-patient derived myotubes assessed as change in cellular morphology at 5 uM measured after 48 hrs; conditions: human, myotube
Outline: (§3)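 Cell morphology of DM1 patient-derived myotubes inspected during 48 h splicing treatment at 5 μM; agents altering morphology were re-tested at 1 μM.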

r(CUG) repeat expansion [5] = assay: Binding affinity to r(CUG)12 RNA repeat (unknown origin) measured after 10 mins by fluorescence assay; format: nucleic-acid assay
r(CUG) repeat expansion [6] = assay: Binding affinity to r(CUG)exp RNA repeat in DM1-patient derived myotubes assessed as improvement in MBNL1 exon 5 splicing defect at 0.2 uM measured after 48 hrs by RT-qPCR analysis relative to control; conditions: Homo sapiens, Myotube; outline: as §2
r(CUG) repeat expansion [7] = assay: Binding affinity to 5'-biotinylated r(CUG)12 RNA repeat (unknown origin) assessed as disruption of r(CUG)12-His-tagged MBNL1 complex formation preincubated for 15 mins followed by MBNL1 addition and measured after 15 mins by TR-FRET assay; format: nucleic-acid assay
Myotube [8] = assay: Effect on alternative splicing of MAP4K4 exon 22a in DM1-patient derived myotubes at 0.04 to 1 uM measured after 48 hrs by RT-qPCR analysis; format: functional; conditions: Homo sapiens, dose 0.04-1 µM
Nucleic Acid = assay: Binding affinity to r(CG)8 RNA repeat (unknown origin) measured after 10 mins by fluorescence assay; format: nucleic-acid assay
[9] = Drug localization in nucleus of DM1-patient derived myotubes at 5 uM measured after 24 hrs by live-cell fluorescence microscopy; format: ADME, subcellular; conditions: human, myotube
Outline: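 DM1 patient myotubes bearing 1300 r(CUG) repeats given 5 μM agent; subcellular localization followed via intrinsic fluorescence of the H RNA-binding modules.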

[10] = Cytotoxicity against DM1-patient derived myotubes assessed as change in cellular morphology at 1 uM measured after 48 hrs; conditions: human, myotube; outline: as §3
Myotube [11] = assay: Effect on MBNL1 exon 5 splicing in wild type human myotubes at 0.04 to 1 uM measured after 48 hrs by RT-qPCR analysis; format: functional; conditions: dose 0.04-1 µM
r(CUG) repeat expansion [12] = assay: Binding affinity to r(CUG)exp RNA repeat in DM1-patient derived myotubes assessed as improvement in MBNL1 exon 5 splicing defect measured after 48 hrs by RT-qPCR analysis; format: tissue-based; conditions: Homo sapiens, Myotube, dose 0.04-1 µM
r(CUG) repeat expansion [13] = assay: Binding affinity to wild-type DMPK r(CUG)20 RNA repeat in DM1 patient-derived myotubes at 1 uM measured after 48 hrs by RT-qPCR analysis; conditions: Homo sapiens, Myotube; outline: as §1
r(CUG) repeat expansion [14] = assay: Binding affinity to MAP3K4 r(CUG)11 RNA repeat in DM1 patient-derived myotubes at 1 uM measured after 48 hrs by RT-qPCR analysis; format: tissue-based; conditions: Homo sapiens, Myotube; outline: as §1
Myotube [15] = assay: Effect on DMPK transcription in wild type human myotubes at 0.04 to 1 uM measured after 48 hrs by RT-qPCR analysis; format: functional; conditions: dose 0.04-1 µM
[16] = Reduction in DMPK transcription in DM1-patient derived myotubes at 0.04 to 1 uM measured after 48 hrs by RT-qPCR analysis; format: functional, Homo sapiens, Myotube; parameters: scale not given: the % may be the effect or the level left; conditions: dose 0.04-1 µM; outline: as §1
r(CUG) repeat expansion [17] = assay: Binding affinity to SORCS2 r(CUG)7 RNA repeat in DM1 patient-derived myotubes at 1 uM measured after 48 hrs by RT-qPCR analysis; conditions: Homo sapiens, Myotube; outline: as §1
r(CUG) repeat expansion [18] = assay: Binding affinity to CASK r(CUG)16 RNA repeat in DM1 patient-derived myotubes at 1 uM measured after 48 hrs by RT-qPCR analysis; conditions: Homo sapiens, Myotube; outline: as §1
r(CUG) repeat expansion [19] = assay: Binding affinity to SCUBE2 r(CUG)7 RNA repeat in DM1 patient-derived myotubes at 1 uM measured after 48 hrs by RT-qPCR analysis; conditions: Homo sapiens, Myotube; outline: as §1
r(CUG) repeat expansion [20] = assay: Binding affinity to LRP8 r(CUG)11 RNA repeat repeat in DM1 patient-derived myotubes at 1 uM measured after 48 hrs by RT-qPCR analysis; conditions: Homo sapiens, Myotube; outline: as §1
r(CUG) repeat expansion [21] = assay: Binding affinity to [5'-32P]-r(CUG)10 RNA (unknown origin) assessed as induction of RNA cleavage at 5 uM measured after 24 hrs by gel electrophoresis method relative to control; format: nucleic-acid assay
Outline: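 5′-radiolabeled r(CUG)10 incubated with agent; cleavage fragments resolved by gel electrophoresis; n = 3, one-way ANOVA.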

r(CUG) repeat expansion [22] = assay: Binding affinity to r(CUG)exp RNA repeat in DM1-patient derived myotubes assessed as improvement in MBNL1 exon 5 splicing defect at 0.04 to 1 uM measured after 48 hrs by RT-qPCR analysis relative to control; format: tissue-based; conditions: Homo sapiens, Myotube, dose 0.04-1 µM
Outline: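 Dose–response for MBNL1 exon 5 splicing rescue in DM1 patient myotubes (1300 r(CUG) repeats) after 48 h treatment; n = 6, SD, one-way ANOVA.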

Drug uptake [9]: Active
SMILES: CNCCCCN(CC(=O)N(CCCNC(=O)CCCOc1cccc(-c2nc3ccc(-c4nc5cc(N6CCN(C)CC6)ccc5[nH]4)cc3[nH]2)c1)CC(N)=O)C(=O)CN(CCCCNC)C(=O)CN(CCO)C(=O)CN(Cc1cccnc1)C(=O)CCCOc1cccc(-c2nc3ccc(-c4nc5cc(N6CCN(C)CC6)ccc5[nH]4)cc3[nH]2)c1
Activity [4]: Non-Toxic

Drug uptake [9]: Active
SMILES: CNCCCCN(CC(=O)N(CC(=O)N(CC(=O)N(CCO)CC(=O)N(CCCNC(=O)CCCOc1cccc(-c2nc3ccc(-c4nc5cc(N6CCN(C)CC6)ccc5[nH]4)cc3[nH]2)c1)CC(N)=O)C1CCCCC1)Cc1cccnc1)C(=O)CCCOc1cccc(-c2nc3ccc(-c4nc5cc(N6CCN(C)CC6)ccc5[nH]4)cc3[nH]2)c1
Activity [4]: Non-Toxic

Activity (r(CUG) repeat expansion [2]): inactive | Drug uptake [9]: Active
SMILES: CNCCCCN(CC(=O)N(CCCNC(=O)CCCOc1cccc(-c2nc3ccc(-c4nc5cc(N6CCN(C)CC6)ccc5[nH]4)cc3[nH]2)c1)CC(N)=O)C(=O)CN(Cc1ccc(OC)cc1)C(=O)CN(CCCCNC)C(=O)CN(C(=O)CCCOc1cccc(-c2nc3ccc(-c4nc5cc(N6CCN(C)CC6)ccc5[nH]4)cc3[nH]2)c1)C1CCCCC1
Activity [4]: Toxic | Activity [10]: Non-Toxic

The next lines start with the molecule.

SMILES: CNCCCCN(CC(=O)N(CCN)CC(=O)N(CCCNC(=O)CCCOc1cccc(-c2nc3ccc(-c4nc5cc(N6CCN(C)CC6)ccc5[nH]4)cc3[nH]2)c1)CC(N)=O)C(=O)CN(C)C(=O)CN(CCCn1ccnc1)C(=O)CCCOc1cccc(-c2nc3ccc(-c4nc5cc(N6CCN(C)CC6)ccc5[nH]4)cc3[nH]2)c1
Activity (Myotube [1]): inactive | Activity (r(CUG) repeat expansion [2]): Active | Activity (r(CUG) repeat expansion [3]): 20% | Activity [4]: Toxic | pEC50 (r(CUG) repeat expansion [5]): 6.97 | Activity (r(CUG) repeat expansion [6]): 7% | pIC50 (r(CUG) repeat expansion [7]): 5.55 | Activity (Myotube [8]): inactive | Activity (Nucleic Acid): inactive | Drug uptake [9]: Active | Activity [10]: Non-Toxic | Activity (Myotube [11]): inactive | Activity (r(CUG) repeat expansion [12]): Dose-dependent effect

SMILES: CNCCCCN(CC(=O)N(CC(=O)N(CCCNC(=O)CCCOc1cccc(-c2nc3ccc(-c4nc5cc(N6CCN(C)CC6)ccc5[nH]4)cc3[nH]2)c1)CC(N)=O)C1CC1)C(=O)CN(CCOC)C(=O)CN(CCO)C(=O)CCCOc1cccc(-c2nc3ccc(-c4nc5cc(N6CCN(C)CC6)ccc5[nH]4)cc3[nH]2)c1
Activity [4]: Non-Toxic | Drug uptake [9]: Active

SMILES: CNCCCCN(CC(=O)N(CCN)CC(=O)N(CCCNC(=O)CCCOc1cccc(-c2nc3ccc(-c4nc5cc(N6CCN(C)CC6)ccc5[nH]4)cc3[nH]2)c1)CC(=O)NCCCCCC(=O)NCCCCNCCCNC(=O)c1csc(-c2csc(CCNC(=O)[C@@H](NC(=O)[C@@H](C)[C@H](O)[C@@H](C)NC(=O)[C@@H](NC(=O)c3nc([C@H](CC(N)=O)NC[C@H](N)C(N)=O)nc(N)c3C)[C@@H](O[C@@H]3O[C@@H](CO)[C@@H](O)[C@H](O)[C@@H]3O[C@@H]3O[C@H](CO)[C@@H](O)[C@H](OC(N)=O)[C@@H]3O)c3cnc[nH]3)[C@@H](C)O)n2)n1)C(=O)CN(C)C(=O)CN(CCCn1ccnc1)C(=O)CCCOc1cccc(-c2nc3ccc(-c4nc5cc(N6CCN(C)CC6)ccc5[nH]4)cc3[nH]2)c1
Activity (r(CUG) repeat expansion [3]): 30% | Activity (r(CUG) repeat expansion [13]): inactive | Activity (r(CUG) repeat expansion [14]): inactive | Activity (Myotube [15]): inactive | pEC50 (r(CUG) repeat expansion [5]): 6.92 | Activity [16]: 35% | Activity (r(CUG) repeat expansion [17]): inactive | Activity (r(CUG) repeat expansion [18]): inactive | Activity (Myotube [8]): inactive | Activity (Nucleic Acid): inactive | Activity (r(CUG) repeat expansion [19]): inactive | Activity (r(CUG) repeat expansion [20]): inactive | Activity (r(CUG) repeat expansion [21]): > 70% | Activity (r(CUG) repeat expansion [22]): 30% | Activity (Myotube [11]): inactive

SMILES: COc1ccc(CN(CC(=O)N(CCCNC(=O)CCCOc2cccc(-c3nc4ccc(-c5nc6cc(N7CCN(C)CC7)ccc6[nH]5)cc4[nH]3)c2)CC(N)=O)C(=O)CN(Cc2cccnc2)C(=O)CN(C(=O)CN(C)C(=O)CCCOc2cccc(-c3nc4ccc(-c5nc6cc(N7CCN(C)CC7)ccc6[nH]5)cc4[nH]3)c2)C2CC2)cc1
Activity (r(CUG) repeat expansion [2]): Active | Activity [4]: Toxic | Activity (r(CUG) repeat expansion [6]): 2% | Drug uptake [9]: Active | Activity [10]: Non-Toxic | Activity (r(CUG) repeat expansion [12]): Dose-dependent effect
